Source: PubChem BioAssay
rRNA inh HTS: inhibitors of bacterial rRNA selective over humanized ribosomes. E. coli WT GFP vs humanized-ribosome RFP mutants, fluorescence, 24 h; hits give low values; DMSO median 0, no signal -100. GFP signal change (wild-type ribosome), % (concentration not given with the values). 350,000 tested, 1.6% active. AID 720706;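 active = significant combined selectivity score with lowered wild-type GFP, culture density cut under 30%, mutant RFP and density less affected; inactive = any of these conditions unmet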
E-sel inducer: E-selectin induction on HUVECs. HUVEC E-selectin immunofluorescence imaging; normalized: neutral wells 0, TNF-alpha wells 100. AID 686992. 260,000 tested, 0.37% active. activation, % at 7.58 µM;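 active = mean E-selectin-positive cell signal at least 10% of the positive control, reached in at least 60% of replicates, without over 20% cell loss; inconclusive = no rule given, readout overlaps actives, possibly toxicity-flagged; inactive = the rest, including those meeting only one limit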
Target sequence (P16581 whole entry, looked up): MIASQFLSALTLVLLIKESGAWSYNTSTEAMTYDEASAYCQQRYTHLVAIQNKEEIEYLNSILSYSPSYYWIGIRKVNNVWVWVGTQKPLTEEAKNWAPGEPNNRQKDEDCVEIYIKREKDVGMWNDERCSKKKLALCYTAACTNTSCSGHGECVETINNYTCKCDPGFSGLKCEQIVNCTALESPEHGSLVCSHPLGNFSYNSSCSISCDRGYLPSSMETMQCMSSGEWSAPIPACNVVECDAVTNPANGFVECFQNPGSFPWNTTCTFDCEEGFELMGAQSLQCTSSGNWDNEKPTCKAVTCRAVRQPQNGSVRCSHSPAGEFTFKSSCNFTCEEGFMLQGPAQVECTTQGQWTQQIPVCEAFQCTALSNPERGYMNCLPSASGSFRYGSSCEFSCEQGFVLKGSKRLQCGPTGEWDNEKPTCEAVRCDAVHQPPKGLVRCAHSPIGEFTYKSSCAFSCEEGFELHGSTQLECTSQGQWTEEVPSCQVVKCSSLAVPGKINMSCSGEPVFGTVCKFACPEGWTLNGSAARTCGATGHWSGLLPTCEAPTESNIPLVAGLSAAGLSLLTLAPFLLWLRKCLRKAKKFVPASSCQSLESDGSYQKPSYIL
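System: HUVEC / Compound: single concentration / Signal: immunofluorescence imaging / Read-out: percent E-selectin-positive cells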
RAD54 inh: RAD54 (human) branch migration inhibition | inhibition, % at 10.4 µM | RAD54 Holliday junction branch migration, FAM/BHQ fluorescence | Q92698 | AID 602329 | 360,000 tested, 0.14% active;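 active = mean normalized replicate activity at least 40 and at least half of replicates scoring 40 or more; inconclusive = only one of the two criteria met; inactive = mean below 40 and under half of replicates reaching 40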;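 also: 0% = median of neutral control wells and 100% = median of positive control wells; inhibitors cause a drop in the FAM fluorescence signal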
RAD52 inh: blocks human RAD52 DNA annealing; 360,000 tested, 0.46% active; inhibition, % at 18.7 µM; P43351; recombinant RAD52 DNA annealing, FRET fluorescence;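 active = every replicate showing at least 50% inhibition; inconclusive = mean inhibition at least 50% but not in every replicate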
MLL AF4-AF9 inh: blocks AF4 peptide binding to human AF9; inhibition, % at 10 µM; 350,000 tested, 0.47% active; AID 651704; AlphaScreen, biotin-AF4 peptide binding to FLAG-AF9; P42568;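 active = every replicate reaching a set inhibition limit, whatever the replicate mean, cut at about 25% in these data; inconclusive = mean inhibition reaches that limit but some replicates miss it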;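 also: 0% = plate neutral control median and 100% = total signal loss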
INS-1E GSIS act: primary screen for activators of insulin secretion dependent on glucose, INS-1E cells, GLuc reporter luminescence; INS-1E GLuc reporter insulin secretion, 2-3 h; 370,000 tested, 0.61% active; activation, % at 16.6 µM;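 active = lowest replicate activation of at least 40%, so every replicate reaches that level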;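 also: 0% = median of neutral control wells and 100% = median of IBMX positive control wells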
The depositor's hits bear a star. Shown are actives, neighbours in structure and some others; about 2.6% of the full set was active somewhere.

Screening COc1ccc2c3c([nH]c2c1)[C@@H](CO)NCC31CCN(C(=O)Nc2ccccc2F)CC1 returned rRNA inh HTS -0.7, E-sel inducer -0.3, RAD52 inh 68.5*, MLL AF4-AF9 inh 10.3 and INS-1E GSIS act -15.5.
`O=[N+]([O-])c1ccc(CN2CCN(c3ccccc3)CC2)o1` gave rRNA inh HTS 18.0, E-sel inducer 1.8, RAD54 inh -2.6, RAD52 inh -24.8, MLL AF4-AF9 inh 2.6 and INS-1E GSIS act 8.3.
Screening COc1ccc(S(=O)(=O)Nc2ccc3c(c2)C(=O)N([C@@H](C)CO)C[C@H](C)[C@@H](CN(C)Cc2ccc4c(c2)OCO4)O3)cc1 returned rRNA inh HTS 5.1, E-sel inducer 0.0, RAD54 inh -4.5, RAD52 inh -2.2, MLL AF4-AF9 inh 0.1 and INS-1E GSIS act -0.7.
O=C(NC1CCC1)[C@H]1[C@H](CO)[C@H]2Cn3c(ccc(-c4ccc(F)cc4)c3=O)[C@@H]1N2 was read as rRNA inh HTS 1.8, E-sel inducer 0.3, RAD54 inh -5.0, RAD52 inh -6.2, MLL AF4-AF9 inh 1.5 and INS-1E GSIS act -4.7.
COc1ccccc1N1CCN(c2ccc([N+](=O)[O-])cn2)CC1 was read as rRNA inh HTS -20.9*, RAD54 inh -3.7, RAD52 inh -2.9 and MLL AF4-AF9 inh 13.0.
Screening O=S(=O)(c1ccc(F)cc1)N1CCCCN2[C@H](CO)[C@@H](c3ccc(-c4ccccc4F)cc3)[C@H]2C1 returned RAD54 inh 0.4, RAD52 inh 56.5* and MLL AF4-AF9 inh 1.8.
For CN(C)C(CNC(=O)C1CC(=O)N(Cc2ccccc2)C1)c1ccccc1 (stereo unspecified) the results were rRNA inh HTS 9.7, E-sel inducer -1.7, RAD54 inh -4.1, RAD52 inh -0.7, MLL AF4-AF9 inh 4.9 and INS-1E GSIS act 4.9.
O=C(NCC[C@@H]1CC[C@@H](NC(=O)c2cccnc2)[C@H](CO)O1)Nc1ccc(C(F)(F)F)cc1 was read as rRNA inh HTS -1.9, E-sel inducer -0.2, RAD54 inh 11.7, RAD52 inh 46.6, MLL AF4-AF9 inh 25.9* and INS-1E GSIS act -1.4.
Screening CCNC(=O)c1cc2c(c(-c3cccc(-c4cccc(F)c4)c3)n1)[C@@H](CCO)N([S@](=O)C(C)(C)C)C2 returned rRNA inh HTS -11.6, E-sel inducer 0.0, RAD54 inh 2.8, RAD52 inh -21.2, MLL AF4-AF9 inh 0.2 and INS-1E GSIS act 1.7.
CC(=O)N1[C@H](CO)[C@H](c2ccc(-c3ccc(F)cc3)cc2)[C@@H]1CNC(=O)C1CC1 was read as rRNA inh HTS -3.2, E-sel inducer 0.0, RAD54 inh 9.7 and INS-1E GSIS act -0.1.
`Cc1ccc(OCCC(=O)OCC(=O)NCCc2ccccc2)cc1` gave rRNA inh HTS -21.8*, RAD52 inh -3.3, MLL AF4-AF9 inh -2.8 and INS-1E GSIS act -14.3.
Cc1noc(C)c1S(=O)(=O)N(C)C[C@H]1Oc2c(NC(=O)c3cnccn3)cccc2C(=O)N([C@@H](C)CO)C[C@H]1C was read as rRNA inh HTS 1.3, E-sel inducer -0.1, RAD54 inh 0.3, RAD52 inh -2.2, MLL AF4-AF9 inh -3.3 and INS-1E GSIS act 8.3.
Screening O=C(NC(=S)N1CCN(C/C=C/c2ccccc2)CC1)c1ccc(Cl)nc1 returned rRNA inh HTS -49.0*, RAD54 inh -24.2, RAD52 inh -18.3 and MLL AF4-AF9 inh 2.6.
`CN(CCNC(=O)c1cc2c(=O)n(C)c3ccccc3c2n1C)Cc1ccccc1` gave rRNA inh HTS -13.1, E-sel inducer 0.2, RAD54 inh 51.7*, RAD52 inh 14.9, MLL AF4-AF9 inh -0.9 and INS-1E GSIS act -1.5.
Screening COc1cccc(/C=N/NC(=O)c2cc(-c3cccn3C)n[nH]2)c1 returned rRNA inh HTS -23.6*, RAD54 inh 6.9, RAD52 inh 4.9 and INS-1E GSIS act -8.3.
CCCCCOc1ccc(C(=O)NCCC(=O)NCCCC(=O)OCC)cc1 was read as rRNA inh HTS -25.1*, RAD52 inh -8.3 and MLL AF4-AF9 inh 2.2.
Screening O=C(N/N=C1\CC2CC=CC12)c1ccccc1Cl (stereo unspecified) returned rRNA inh HTS 22.0, E-sel inducer 0.0, RAD54 inh -4.0, RAD52 inh -5.0, MLL AF4-AF9 inh 0.7 and INS-1E GSIS act 12.8.
COc1ccc(NC(=O)Nc2ccc3c(c2)CC(=O)N([C@@H](C)CO)C[C@@H](C)[C@H](CN(C)Cc2ccc(-c4ccccc4)cc2)O3)cc1 was read as rRNA inh HTS 0.5, E-sel inducer 0.2, RAD54 inh -1.4, RAD52 inh 57.5*, MLL AF4-AF9 inh 1.4 and INS-1E GSIS act -1.6.
Screening COc1ccc(C2=Nn3c(nnc3-c3ccccc3F)SC2)cc1OC1CCOC1 (stereo unspecified) returned rRNA inh HTS 1.0, E-sel inducer 1.5, RAD54 inh -1.3, RAD52 inh -20.1, MLL AF4-AF9 inh 6.3 and INS-1E GSIS act 45.1*.
Screening COc1ccc(NC(=O)N2[C@@H]3CNC[C@H]2C3c2ccc(/C=C/c3ccccc3)cc2)cc1 (stereo partly specified) returned rRNA inh HTS -56.5, E-sel inducer 0.0, RAD52 inh 55.2*, MLL AF4-AF9 inh 4.7 and INS-1E GSIS act -7.1.
Screening COc1ccc(S(=O)(=O)Nc2ccc3c(c2)CC(=O)N([C@@H](C)CO)C[C@H](C)[C@H](CN(C)Cc2ccncc2)O3)cc1 returned rRNA inh HTS -2.4, E-sel inducer 0.4, RAD54 inh 12.3, RAD52 inh 4.9, MLL AF4-AF9 inh -0.7 and INS-1E GSIS act -0.2.
`COc1ccc(C(=O)NCc2oc(-c3ccccc3)cc2C(=O)O)cc1` gave rRNA inh HTS -23.8*, RAD54 inh 5.5, RAD52 inh -14.7 and INS-1E GSIS act -11.8.
`COc1cc(/C=C(\C#N)c2nc3ccccc3o2)ccc1O` gave rRNA inh HTS -5.7, RAD54 inh -240.8, RAD52 inh -344.4, MLL AF4-AF9 inh -10.4 and INS-1E GSIS act 0.1.
O=C([C@@H]1[C@@H](CO)[C@@H]2Cn3c(ccc(-c4ccccc4)c3=O)[C@H]1N2CCC(F)(F)F)N1CCOCC1 was read as rRNA inh HTS -1.4, E-sel inducer -0.2, RAD54 inh 5.1, RAD52 inh 4.5, MLL AF4-AF9 inh -0.8 and INS-1E GSIS act 3.6.
For O=C(C[C@@H]1C[C@@H]2c3cc(NC(=O)NC4CCCC4)ccc3O[C@@H]2[C@H](CO)O1)NCCN1CCCCC1 the results were rRNA inh HTS 4.2, E-sel inducer 0.0, RAD54 inh -14.1, RAD52 inh -3.1, MLL AF4-AF9 inh 2.2 and INS-1E GSIS act -2.1.
`CN(C)CCn1c2ccccc2c2nc3ccc([N+](=O)[O-])cc3cc21` gave rRNA inh HTS -32.0*, E-sel inducer -9.2, RAD54 inh 28.8, RAD52 inh 37.4, MLL AF4-AF9 inh -1.9 and INS-1E GSIS act -6.4.
Screening Cc1ccc2nc(N/C(=N/S(=O)(=O)c3cccs3)c3ccccc3Cl)sc2c1 returned rRNA inh HTS -32.3*, E-sel inducer 7.5, RAD54 inh -6.8, RAD52 inh -8.9, MLL AF4-AF9 inh -2.9 and INS-1E GSIS act 6.3.
Screening Cc1noc(C)c1S(=O)(=O)Nc1ccc2c(c1)C(=O)N([C@H](C)CO)C[C@H](C)[C@@H](CN(C)Cc1ccncc1)OCCCC[C@@H](C)O2 returned rRNA inh HTS 4.1, E-sel inducer 0.0, RAD54 inh -6.9, RAD52 inh 2.9, MLL AF4-AF9 inh -1.6 and INS-1E GSIS act 24.2.
For CCC(=O)N(C)C[C@@H]1Oc2cc(C#CC(C)C)ccc2S(=O)(=O)N([C@H](C)CO)C[C@H]1C the results were rRNA inh HTS -0.3, E-sel inducer -0.2, RAD54 inh -0.1, RAD52 inh -1.3, MLL AF4-AF9 inh -2.0 and INS-1E GSIS act -5.0.
